Experiments:
[1] = target: Acetylcholinesterase (Musca domestica) (UniProt Q7YWJ9); assay: Dual-site binding inhibition of AChE in Musca domestica (house fly) brain at 100 mg/l
Acetylcholinesterase = Acetylcholinesterase (Musca domestica, UniProt Q7YWJ9); assay: Dual-site binding inhibition of AChE in Musca domestica (house fly) brain; assay type: tissue-based
Procedure, shortened: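 Enzyme was prepared from heads of adult houseflies, females and males in a 1:1 ratio. The inhibition procedure followed previously reported methods.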

Lipaphis erysimi = assay: In vivo insecticidal activity against apterous adult stage of Lipaphis erysimi (mustard aphids) in chinese cabbage leaves assessed as mortality at 300 mg/l at 25 degC treated for 10 secs measured after 24 hr; assay type: functional
Procedure, shortened: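 Aphids were reared at 25 (±1) °C, 60 (±5)% RH and a 14 h photoperiod. Acetone stocks at 10 g/L were diluted with water containing 0.1% Triton X-100. Chinese cabbage leaf disks carrying 35 apterous adults were dipped for 10 s, dried, then held at 25 °C. Mortality was scored at 24 h against untreated controls. Three replicates were run, and corrected mortality was calculated.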

[2] = target: Acetylcholinesterase (Musca domestica) (UniProt Q7YWJ9); assay: Ratio of MT IC50 to compound IC50 for AChE in Musca domestica (house fly) brain
[3] = target: Acetylcholinesterase (Musca domestica) (UniProt Q7YWJ9); assay: Ratio of MH IC50 to compound IC50 for AChE in Musca domestica (house fly) brain

Acetylcholinesterase (Musca domestica), sequence (Q7YWJ9 1-692): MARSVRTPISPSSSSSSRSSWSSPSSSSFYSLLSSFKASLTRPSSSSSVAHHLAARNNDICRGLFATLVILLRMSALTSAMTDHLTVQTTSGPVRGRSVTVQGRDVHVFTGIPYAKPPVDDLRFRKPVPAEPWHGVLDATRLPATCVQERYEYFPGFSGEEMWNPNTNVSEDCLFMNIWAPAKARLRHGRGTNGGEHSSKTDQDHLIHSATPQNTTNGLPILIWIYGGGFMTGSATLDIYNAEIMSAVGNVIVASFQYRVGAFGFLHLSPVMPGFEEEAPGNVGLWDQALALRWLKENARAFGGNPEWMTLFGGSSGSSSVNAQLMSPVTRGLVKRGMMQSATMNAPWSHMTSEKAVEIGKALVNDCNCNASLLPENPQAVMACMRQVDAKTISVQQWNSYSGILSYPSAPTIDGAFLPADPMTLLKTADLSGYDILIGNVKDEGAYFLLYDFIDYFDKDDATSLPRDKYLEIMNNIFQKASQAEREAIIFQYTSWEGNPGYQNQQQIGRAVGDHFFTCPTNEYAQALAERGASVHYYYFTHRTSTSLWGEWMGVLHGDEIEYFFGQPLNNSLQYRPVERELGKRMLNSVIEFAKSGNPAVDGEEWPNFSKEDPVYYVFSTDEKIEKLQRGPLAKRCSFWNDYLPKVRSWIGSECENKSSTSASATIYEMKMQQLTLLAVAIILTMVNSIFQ
Acetylcholinesterase, sequence (Q7YWJ9 whole entry): as the sequence (Q7YWJ9 1-692) above

| SMILES | inhibition [1] [%] | IC50 (Acetylcholinesterase) [µM] | mortality at 300 µg/mL (Lipaphis erysimi) [%] | Ratio IC50 [2] | Ratio IC50 [3] |
| --- | --- | --- | --- | --- | --- |
| CNC(=O)Oc1ccc(OCCOc2ccc(C(F)(F)F)cc2)cc1 | 2 | – | – | – | – |
| CN(C)C(=O)Oc1cccc(OC/C=C/COc2ccc(C(F)(F)F)cc2)c1 | 13 | – | – | – | – |
| CN(C)C(=O)Oc1ccc(OCCCOc2ccc(C(F)(F)F)cc2)cc1 | 1 | – | – | – | – |
| CN(C)C(=O)Oc1cccc(OCCCCOc2ccc(C(F)(F)F)cc2)c1 | 20 | – | – | – | – |
| CNC(=O)Oc1ccccc1OC/C=C/COc1ccc(C(F)(F)F)cc1 | 17 | – | – | – | – |
| CNC(=O)Oc1ccccc1 [PHENYL METHYLCARBAMATE] | 46 | 766 | 76 | – | – |
| CNC(=O)Oc1cccc(OC/C=C/COc2ccc(C(F)(F)F)cc2)c1 | 12 | – | – | – | – |
| CN(C)C(=O)Oc1cccc(OCCCOc2ccc(C(F)(F)F)cc2)c1 | 27 | – | – | – | – |
| CNC(=O)Oc1cccc(OCCCCOc2ccc([N+](=O)[O-])cc2)c1 | 80 | 46 | 92 | 3 | 17 |
| CN(C)C(=O)Oc1ccc(OC/C=C/COc2ccc(C(F)(F)F)cc2)cc1 | 0 | – | – | – | – |
| CNC(=O)Oc1cccc(OC/C=C/COc2ccc([N+](=O)[O-])cc2)c1 | 45 | – | – | – | – |
| CNC(=O)Oc1cccc(OCCCOc2ccc(C(F)(F)F)cc2)c1 | 61 | 105 | 85 | 1 | 7 |
| CNC(=O)Oc1cccc(C)c1 [METOLCARB] | – | 150 | 97 | – | – |
| CNC(=O)Oc1ccccc1OCCCCOc1ccc(C(F)(F)F)cc1 | 19 | – | – | – | – |
| CN(C)C(=O)Oc1ccccc1OCCCOc1ccc(C(F)(F)F)cc1 | 25 | – | – | – | – |
| CN(C)C(=O)Oc1ccc(OCCOc2ccc(C(F)(F)F)cc2)cc1 | 6 | – | – | – | – |
| CNC(=O)Oc1ccccc1OCCCOc1ccc(C(F)(F)F)cc1 | 25 | – | – | – | – |

| SMILES | inhibition [1] [%] | IC50 (Acetylcholinesterase) [µM] | mortality at 300 µg/mL (Lipaphis erysimi) [%] | Ratio IC50 [2] | Ratio IC50 [3] |
| --- | --- | --- | --- | --- | --- |
| CNC(=O)Oc1cccc(OCCCCOc2ccc(C(F)(F)F)cc2)c1 | 62 | 107 | 92 | 1 | 7 |
| CNC(=O)Oc1ccc(OCCCCOc2ccc(C(F)(F)F)cc2)cc1 | 4 | – | – | – | – |
| CN(C)C(=O)Oc1ccc(OCCCCOc2ccc(C(F)(F)F)cc2)cc1 | 6 | – | – | – | – |
| CNC(=O)Oc1ccc(OCCCOc2ccc(C(F)(F)F)cc2)cc1 | 2 | – | – | – | – |
| CNC(=O)Oc1cccc(OCCCCOc2ccc(Cl)cc2)c1 | 30 | – | – | – | – |
| CNC(=O)Oc1cccc(OCCCCOc2ccccc2[N+](=O)[O-])c1 | 80 | 61 | 93 | 2 | 13 |
| CNC(=O)Oc1cccc(OCCCCOc2ccccc2OC)c1 | 46 | – | – | – | – |
| CNC(=O)Oc1cccc(OCCCCOc2cccc([N+](=O)[O-])c2)c1 | 92 | 12 | 98 | 12 | 62 |
| CNC(=O)Oc1cccc(OCCCOc2ccc([N+](=O)[O-])cc2)c1 | 69 | 70 | 89 | 2 | 11 |
| CNC(=O)Oc1ccc(OC/C=C/COc2ccc(C(F)(F)F)cc2)cc1 | 3 | – | – | – | – |
| CNC(=O)Oc1cccc(OCCOc2ccc(C(F)(F)F)cc2)c1 | 20 | – | – | – | – |
| CN(C)C(=O)Oc1ccccc1OC/C=C/COc1ccc(C(F)(F)F)cc1 | 7 | – | – | – | – |
| CN(C)C(=O)Oc1ccccc1OCCOc1ccc(C(F)(F)F)cc1 | 15 | – | – | – | – |
| CNC(=O)Oc1ccccc1OCCOc1ccc(C(F)(F)F)cc1 | 13 | – | – | – | – |
| CN(C)C(=O)Oc1ccccc1OCCCCOc1ccc(C(F)(F)F)cc1 | 7 | – | – | – | – |
| CN(C)C(=O)Oc1cccc(OCCOc2ccc(C(F)(F)F)cc2)c1 | 8 | – | – | – | – |

— ChEMBL document CHEMBL3045640, “Synthesis and insecticidal activity of novel carbamate derivatives as potential dual-binding site acetylcholinesterase inhibitors” (J Agric Food Chem, 2010)
